As usually defined, the MIC is the lowest concentration that inhibits growth of the organism. The term inhibition denotes the change of the read-out against control, counted positive when it falls.

Activity calls are given as the source filed them. The rule behind the calls is not given here.

Test [1] concerns Escherichia coli. Description: Antibacterial activity against Escherichia coli ATCC 25922 in presence of monovalent Na+ and K+. Format: functional. The essentials:
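MIC by the standard broth dilution method, in medium made by dissolving TSB powder in 1× PBS (7.5 g per 250 mL), autoclaved, to supply Na+ and K+. Inoculum of log-phase bacteria at 10^6 CFU/mL. MIC = lowest concentration completely inhibiting growth.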

The test system of test [2] is Escherichia coli. Description: Antibiofilm activity against Escherichia coli ATCC 25922 assessed as reduction in biofilm formation at 3 ug/ml measured after 2 days by crystal violet staining based assay. Format: functional. To be noted: ATCC 25922, 48 h, time 2 day. In a few lines: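 Mid-log E. coli (overnight culture, then 6 h subculture at 37 °C) set up with compound in TSB as in the MIC assay and incubated 2 days. Wells washed with DI water, stained with 0.1% crystal violet for 15 min, washed, dried, and dye solubilized in 30% acetic acid for 15 min. OD595 normalized to untreated control. Ciprofloxacin as comparator. Triplicate, mean ± STDEV.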

For test [3], the system named is Escherichia coli. Description: Antibacterial activity against Escherichia coli ATCC 25922 in presence of divalent Ca2+. Format: functional. The essentials: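 MIC by the standard TSB broth dilution method, in TSB made with DI water and supplemented with CaCl2 to 2 mM. Inoculum of log-phase bacteria at 10^6 CFU/mL. MIC = lowest concentration completely inhibiting growth.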

Test [4] concerns Cell membrane. As to the kind of experiment: Induction of cell membrane disruption in methicillin-resistant Staphylococcus aureus ATCC 33591 at 2 times MIC after 2 hrs by transmission electron microscopic analysis. Format: subcellular. The essentials:
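Bacteria at 10^6 CFU/mL were treated at 2× MIC for 2 h at 37 °C, pelleted, washed three times in PBS and resuspended in deionized water. Samples were dropped on grids, blotted, dried under vacuum at 50 °C for 30 s, then imaged by TEM. Untreated control.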

Test [5] has as its system Staphylococcus epidermidis. As to the kind of experiment: Antibacterial activity against methicillin-resistant Staphylococcus epidermidis RP62A in presence of divalent Ca2+. The class given is functional. The essentials:
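MIC set up as in the standard TSB broth microdilution (log-phase inoculum at 10^6 CFU/mL, complete growth inhibition end point). The medium was TSB prepared in DI water with CaCl2 added to 2 mM.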

The test system of test [6] is Staphylococcus epidermidis. Description: Antibacterial activity against methicillin-resistant Staphylococcus epidermidis RP62A in presence of monovalent Na+ and K+. Format: functional. The essentials: (§1)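 MIC set up as in the standard broth microdilution (log-phase inoculum at 10^6 CFU/mL, complete growth inhibition end point). The medium was TSB dissolved in 1× PBS (7.5 g per 250 mL) and autoclaved, supplying Na+ and K+.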

For test [7], the system named is Cell membrane. Description: Induction of cell membrane disruption in Escherichia coli ATCC 25922 at 2 times MIC after 2 hrs by transmission electron microscopic analysis. The class given is subcellular. In a few lines: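 Bacteria at 10^6 CFU/mL treated with compound at 2 × MIC for 2 h at 37 °C; untreated controls included. Cells pelleted, washed three times in PBS, resuspended in deionized water, dropped onto grids, blotted, vacuum-dried at 50 °C for 30 s, and imaged by TEM.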

The subject of test [8] is Cell membrane. Description: Induction of inner membrane permeabilization in methicillin-resistant Staphylococcus aureus ATCC 33591 at 2 times MIC measured for 12 mins by propidium iodide staining based fluorescence microscopic analysis. The class given is functional, subcellular. In a few lines:
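Mid-log cells were washed in 5 mM HEPES/5 mM glucose and set at 10^6 CFU/mL, then mixed with PI (10 μM stock). Baseline fluorescence (ex 535/em 617 nm) was read about 8 min at 2-min intervals. Compound was then added and reading continued for 12 min. Water-only negative control; three repeats.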

Another test deals with Staphylococcus aureus. As to the kind of experiment: Antibacterial activity against methicillin-resistant Staphylococcus aureus ATCC 33591 in presence of monovalent Na+ and K+. Format: functional. The essentials:
as §1

The subject of test [9] is Cell membrane. As to the kind of experiment: Induction of inner membrane permeabilization in Escherichia coli ATCC 25922 at 2 times MIC measured for 12 mins by propidium iodide staining based fluorescence microscopic analysis. The class given is functional, subcellular. The essentials: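 Mid-log bacteria pelleted at 1000g, washed three times in 5 mM HEPES/5 mM glucose, and resuspended to 10^6 CFU/mL. PI added (50 μL of a 10 μM solution to 150 μL of cells). Fluorescence (ex 535 nm, em 617 nm) read every 2 min for about 8 min, then compound added and reading continued for 12 min. Water added as the no-drug control. Three repeats.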

Consider `CCCCCCCCCC(=O)N[C@@H](CCCCN)CN1CC(=O)N(c2ccc(N3CN(C[C@H](CCCCN)NC(=O)CCCCCCCCC)CC3=O)cc2)C1`, for which the minimum inhibitory concentration (MIC) with Escherichia coli [1] stood at 5 µg/mL; in the test with Escherichia coli [3], 7 µg/mL; in test [5], 2 µg/mL; in [6] it was 7 µg/mL; in the test with Staphylococcus aureus, 4 µg/mL. The inhibition at 3 µg/mL in the test on Escherichia coli [2] is over 50%. The outcome with Cell membrane [4], with Cell membrane [7], with Cell membrane [8] and with Cell membrane [9] was Active.
